Assay [1] has as its target T1, Prostaglandin G/H synthase 1 (Ovis aries, UniProt P05979).
T1 sequence (P05979 whole entry): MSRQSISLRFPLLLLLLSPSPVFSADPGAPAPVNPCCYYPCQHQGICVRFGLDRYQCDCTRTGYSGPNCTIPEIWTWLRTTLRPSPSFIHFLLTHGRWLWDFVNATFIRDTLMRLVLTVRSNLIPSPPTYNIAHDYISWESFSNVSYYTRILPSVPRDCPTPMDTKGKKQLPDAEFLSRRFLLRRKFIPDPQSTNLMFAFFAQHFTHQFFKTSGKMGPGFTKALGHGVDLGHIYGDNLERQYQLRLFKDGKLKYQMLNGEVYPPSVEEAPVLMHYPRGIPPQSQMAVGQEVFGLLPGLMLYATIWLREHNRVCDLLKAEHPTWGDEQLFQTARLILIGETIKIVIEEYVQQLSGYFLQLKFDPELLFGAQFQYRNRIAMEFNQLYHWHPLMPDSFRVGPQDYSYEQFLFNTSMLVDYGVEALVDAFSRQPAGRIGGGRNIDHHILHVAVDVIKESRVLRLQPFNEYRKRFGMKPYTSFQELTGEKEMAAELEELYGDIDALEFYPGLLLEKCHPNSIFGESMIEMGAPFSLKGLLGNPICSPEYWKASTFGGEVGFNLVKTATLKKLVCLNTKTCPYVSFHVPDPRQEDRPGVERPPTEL
In words: Inhibition of ovine COX1 by enzyme immuno assay.

The subject of assay [2] is Rattus norvegicus. In words: Antiinflammatory activity in rat assessed as inhibition of carrageenan-induced hind paw edema at 10 mg/kg, po measured after 3 hrs post dose. Type of assay: functional, organism-based. Also on record: dose 10 mg/kg. In outline:
(§1)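 Male Sprague-Dawley rats; paw edema induced with carrageenan; test compound given orally at the stated dose. Edema inhibition read 3 h after dosing, as a mean of n = 4. ED50 values were derived where determined.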

For assay [3], the system named is Rattus norvegicus. In words: Antiinflammatory activity in po dosed rat assessed as inhibition of carrageenan-induced hind paw edema measured after 3 hrs post dose. It counts as functional. In outline:
as §1
On the technique in general: In the carrageenan paw model, swelling and tenderness develop within hours.

Assay [4] has as its system Rattus norvegicus. Put plainly: Antiinflammatory activity in rat assessed as inhibition of carrageenan-induced hind paw edema at 50 mg/kg, po measured after 3 hrs post dose. Type of assay: functional, organism-based. The arrangement: dose 50 mg/kg. In outline:
as §1

The source made the active and inactive calls. The rule behind the calls is not given here.

The source of these data is ChEMBL document CHEMBL1833903, “Isomeric acetoxy analogs of celecoxib and their evaluation as cyclooxygenase inhibitors” (Bioorg Med Chem Lett, 2011).

By IC50 is commonly meant the concentration that inhibits the measured activity by half. In the case of `CC(=O)Oc1cc(C)ccc1-c1cc(C(F)(F)F)nn1-c1ccc(S(C)(=O)=O)cc1`, the IC50 in assay [1] is more than 100 µM.
In assay [1], `Cc1ccc(-c2cc(C(F)(F)F)nn2-c2ccc(S(N)(=O)=O)cc2)c(O)c1` displayed a half-inhibitory concentration (IC50) of 36 µM. The inhibition result in the assay with Rattus norvegicus [2] was “inactive”.
In the case of `CC(=O)Oc1cc(-c2cc(C(F)(F)F)nn2-c2ccc(S(C)(=O)=O)cc2)ccc1C`, the inhibition entry in the assay on Rattus norvegicus [2] was “inactive”.
Compound `CC(=O)Oc1cc(F)ccc1-c1cc(C(F)(F)F)nn1-c1ccc(S(C)(=O)=O)cc1` registered an IC50 in assay [1] of more than 100 µM.
On the same count and under the same terms, for `CC(=O)Oc1ccc(-c2cc(C(F)(F)F)nn2-c2ccc(S(C)(=O)=O)cc2)cc1` the value was 80.3 µM.
`CC(=O)Oc1cccc(-c2cc(C(F)(F)F)nn2-c2ccc(S(N)(=O)=O)cc2)c1` had an IC50 in assay [1] of more than 100 µM.
The same measure, in the same setting: for `CC(=O)Oc1cccc(-c2cc(C(F)(F)F)nn2-c2ccc(S(C)(=O)=O)cc2)c1` the value was more than 100 µM.
`CC(=O)Oc1ccccc1-c1cc(C(F)(F)F)nn1-c1ccc(S(N)(=O)=O)cc1` yielded an IC50 in assay [1] of more than 100 µM.
As a reminder, the ED50 is the dose that gives a 50% effect, or the effect in half of the subjects. With `CC(C)Cc1ccc(C(C)C(=O)O)cc1` (centres undefined) [IBUPROFEN], in the assay on Rattus norvegicus [3], the ED50 came out at 67.4 mg/kg.
`CC(=O)Oc1cc(-c2cc(C(F)(F)F)nn2-c2ccc(S(N)(=O)=O)cc2)ccc1C` registered an IC50 in assay [1] of more than 100 µM. Besides, in the assay with Rattus norvegicus [4], the inhibition result was “inactive”.
Regarding `CC(=O)Oc1cc(F)ccc1-c1cc(C(F)(F)F)nn1-c1ccc(S(N)(=O)=O)cc1`, the ED50 in the assay with Rattus norvegicus [3] (Rattus norvegicus, po, 3 h, read-out: ED50) was determined as 42.3 mg/kg. Half-maximal inhibition in assay [1] (IC50) required 0.7 µM.
In assay [1], `CC(=O)Oc1cc(C)ccc1-c1cc(C(F)(F)F)nn1-c1ccc(S(N)(=O)=O)cc1` came in with an IC50 of more than 100 µM. For the same compound, the inhibition result in the assay with Rattus norvegicus [4] was “inactive”.
Taken in the same sequence, the figures for `CC(=O)Oc1ccc(-c2cc(C(F)(F)F)nn2-c2ccc(S(N)(=O)=O)cc2)cc1` were more than 100 µM and “inactive”.
Take `CC(=O)Oc1ccccc1C(=O)O` [ASPIRIN]: the median effective dose (ED50) in the assay with Rattus norvegicus [3] stood at 129 mg/kg.
